Source: publication PMC8694313 (RSC Advances, 2021)
In brackets after ≈: the same amount, converted by molar mass.

Legend:
[1] = system: carrageenan-induced paw edema; experiment: Carrageenan induced hind paw edema assay; format: in vivo; settings: rat, 100 mg kg^−1 p.o., mean ± SEM
Procedure, shortened: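 Rats, six per group, acclimatized one week (25 ± 2 °C, 12 h light/dark, standard pellets, water ad libitum). […] Paw volume measured by plethysmometer displacement to the lateral malleolus at 1, 3 and 6 h. Mean ± SEM.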

[2] = system: cotton pellet induced granuloma; experiment: Cotton pellets induced granuloma assay; format: in vivo; settings: rat, 100 mg kg^−1 p.o. for 8 d, mean ± SEM
Procedure, shortened: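 Two sterile 10 mg cotton pellets implanted ventrally in rats, six per group. […] On day 9 rats were killed under excess ether. Pellets were freed of tissue and weighed wet, then dried at 55 °C for 6 h or to constant weight. Granuloma equals dry weight minus cotton weight. Mean ± SEM.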

Bacillus subtillis = experiment: In vitro antibacterial MIC determination; format: cell-based
Procedure, shortened: (§1)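 Bacteria grown on nutrient agar, subcultured to log phase in nutrient broth, then diluted in sterile saline to about 10^5–10^6 CFU mL−1. Test compounds diluted in acetone, DMSO or diethyl ether (ether preferred). Saturated disks placed on spread-plated inoculum and incubated at 37 °C for 24 h. MIC determined across different compound concentrations, with streptomycin as standard.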

Staphylococcus aureus = experiment: In vitro antibacterial MIC determination; format: cell-based
Procedure, shortened: as §1

Escherichia coli = experiment: In vitro antibacterial MIC determination; format: cell-based
Procedure, shortened: as §1

Pseudomonas aeruginosa = experiment: In vitro antibacterial MIC determination; format: cell-based
Procedure, shortened: as §1

Aspergillus niger = experiment: In vitro antifungal MIC, poison plate technique; format: cell-based
Aspergillus flavus = experiment: In vitro antifungal MIC, poison plate technique; format: cell-based
Rhizopus arrhizus = experiment: In vitro antifungal MIC, poison plate technique; format: cell-based
COX-1 = target: T1, COX-1 (Ovis aries, UniProt P05979); experiment: Colorimetric COX; format: biochemical, ovine; settings: read-out: % inhibition of COX, COX-1
T1 sequence (P05979 25-600): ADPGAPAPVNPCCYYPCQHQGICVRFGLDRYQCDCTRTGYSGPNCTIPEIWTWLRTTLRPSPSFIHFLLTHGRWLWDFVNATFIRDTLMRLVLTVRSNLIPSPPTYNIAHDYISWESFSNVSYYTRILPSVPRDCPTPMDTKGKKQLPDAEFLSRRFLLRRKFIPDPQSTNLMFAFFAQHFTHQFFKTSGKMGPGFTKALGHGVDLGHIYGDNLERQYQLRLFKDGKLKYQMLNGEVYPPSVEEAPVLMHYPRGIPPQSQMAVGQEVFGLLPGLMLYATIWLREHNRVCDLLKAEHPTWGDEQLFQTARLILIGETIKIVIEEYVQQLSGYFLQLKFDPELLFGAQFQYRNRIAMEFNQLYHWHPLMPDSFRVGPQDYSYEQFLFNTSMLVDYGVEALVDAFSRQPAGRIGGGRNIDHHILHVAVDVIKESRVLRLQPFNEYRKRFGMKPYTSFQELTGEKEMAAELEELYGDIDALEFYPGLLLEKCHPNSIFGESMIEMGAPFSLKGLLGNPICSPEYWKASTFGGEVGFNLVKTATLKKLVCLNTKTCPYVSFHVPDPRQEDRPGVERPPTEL

COX-2 = target: T2, COX-2 (Ovis aries, UniProt P79208); experiment: Colorimetric COX; format: biochemical, ovine; settings: read-out: % inhibition of COX, COX-2
T2 sequence (P79208 17-603): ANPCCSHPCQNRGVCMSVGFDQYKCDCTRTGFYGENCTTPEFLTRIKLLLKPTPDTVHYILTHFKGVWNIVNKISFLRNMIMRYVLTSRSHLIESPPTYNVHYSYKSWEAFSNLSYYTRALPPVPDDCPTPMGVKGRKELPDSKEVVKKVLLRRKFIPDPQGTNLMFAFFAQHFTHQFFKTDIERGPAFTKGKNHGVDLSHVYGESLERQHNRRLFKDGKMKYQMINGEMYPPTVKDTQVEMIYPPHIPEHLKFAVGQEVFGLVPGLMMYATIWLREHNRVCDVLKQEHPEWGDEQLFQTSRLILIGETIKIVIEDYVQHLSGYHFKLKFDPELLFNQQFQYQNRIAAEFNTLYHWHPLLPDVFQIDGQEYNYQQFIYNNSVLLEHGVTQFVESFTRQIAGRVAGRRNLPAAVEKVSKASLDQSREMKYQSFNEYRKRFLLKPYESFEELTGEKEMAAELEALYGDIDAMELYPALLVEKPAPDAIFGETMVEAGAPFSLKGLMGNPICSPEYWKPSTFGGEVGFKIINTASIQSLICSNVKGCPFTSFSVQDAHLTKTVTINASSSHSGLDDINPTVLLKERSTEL

RAW 264.7 cells [3] = experiment: MTT assay, LPS-induced inflammation in RAW 264.7; format: cell-based, murine; settings: RAW 264.7, pre-treatment 100 μM and 200 μM, then LPS; Fig. 4
Procedure, shortened: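 Mouse RAW 264.7 macrophages kept in high-glucose DMEM with 10% heat-inactivated FBS and 1% penicillin–streptomycin at 37 °C, 5% CO2. Cells seeded at 5 × 10^5 cells per mL, pretreated 1 h with test compound (100 or 200 μM), then stimulated with […] for 24 h. Medium replaced; 0.5 mg mL−1 MTT for 3 h; formazan dissolved in DMSO; OD read at 540 nm. Percent inflammation derived by subtracting percent viability relative to control.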

RAW 264.7 cells [4] = experiment: Nitrite; format: cell-based, murine; settings: RAW 264.7, 100 μM and 200 μM pre-treatment; Fig. 5
Procedure, shortened: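 RAW 264.7 cells (1 × 10^6) seeded in flasks and left to adhere overnight. Pretreated 1 h with test compound (100 or 200 μM), then 100 μM LPS for 24 h at 37 °C, 5% CO2. Supernatant mixed with an equal volume of Griess reagent (0.1% naphthylethylenediamine and 1% sulfanilamide, 1:1, in 5% phosphoric acid) for 10 min in the dark at room temperature; A540 read. Nitrite quantified from a NaNO2 standard curve (0.1–6.25 μM), expressed as μmol NO2−/mg protein. Triplicates.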

Structure (SMILES)	Paw volume ([1]; 1 h after carrageenan) [mL]	Paw volume ([1]; 3 h after carrageenan) [mL]	Paw volume ([1]; 6 h after carrageenan) [mL]	Weight, Dry (cotton pellet) [2] [mg]	Weight, Wet (cotton pellet) [2] [mg]	MIC (Bacillus subtillis) [µg/mL]	MIC (Staphylococcus aureus) [µg/mL]	MIC (Escherichia coli) [µg/mL]	MIC (Pseudomonas aeruginosa) [µg/mL]	MIC (Aspergillus niger) [µg/mL]	MIC (Aspergillus flavus) [µg/mL]	MIC (Rhizopus arrhizus) [µg/mL]	inhibition at 100 µM (COX-1) [%]	inhibition at 200 µM (COX-1) [%]	inhibition at 100 µM (COX-2) [%]	inhibition at 200 µM (COX-2) [%]	anti-inflammatory activity against LPS induced cell death / inflammation (MTT) (RAW 264.7 cells [3])	inhibition of LPS-induced NO production (RAW 264.7 cells [4])
Cc1ccc(-c2cc(C(F)(F)F)nn2-c2ccc(S(N)(=O)=O)cc2)cc1 [Celecoxib, reference compound]	0.80 ± 0.50	0.98 ± 0.92	1.58 ± 0.22	78.80 ± 3.24	150.14 ± 3.46													
O=S(=O)(NC[C@@H](O)[C@@H]1CCc2cc(F)ccc2O1)c1ccc(Br)cc1 [Compound 8b, 4-Bromo-N-((R)-2-((S)-6-fluorochroman-2-yl)-2-hydroxyethyl)benzenesulfonamide]	0.52 ± 0.18	0.80 ± 0.38	1.06 ± 0.27	84.10 ± 1.67	182.50 ± 1.77	15.08 ± 0.08 (≈ 35 µM)	17.9 ± 0.61 (≈ 41.6 µM)	12.7 ± 0.87 (≈ 29.5 µM)	22.4 ± 0.4 (≈ 52.1 µM)	20.4 ± 0.87 (≈ 47.4 µM)	17.81 ± 0.16 (≈ 41.4 µM)	20.2 ± 0.65 (≈ 47 µM)	46.1 ± 0.22	68.78 ± 0.43	34.4 ± 0.66	60.04 ± 0.24	strong anti-inflammatory activity	strong inhibition
[H]/N=C(/N)N[C@H]1[C@H](O)[C@@H](O)[C@H](O[C@@H]2O[C@@H](C)[C@](O)(C=O)[C@H]2O[C@@H]2O[C@@H](CO)[C@H](O)[C@@H](O)[C@@H]2NC)[C@@H](N/C(N)=N\[H])[C@@H]1O [Streptomycin, reference compound]						25.4 ± 0.48 (≈ 43.7 µM)	18.6 ± 1.07 (≈ 32.1 µM)	26.4 ± 1.12 (≈ 45.4 µM)	28.2 ± 0.8 (≈ 48.5 µM)									
O=[N+]([O-])c1cc(S(=O)(=O)NC[C@@H](O)[C@@H]2CCc3cc(F)ccc3O2)ccc1Cl [Compound 8d, 4-Chloro-N-((R)-2-((S)-6-Fluorochroman-2-yl)-2-hydroxyethyl)-3-nitrobenzenesulfonamide]	0.78 ± 0.88	1.08 ± 0.40	1.50 ± 0.64			18.3 ± 0.21 (≈ 42.5 µM)	17.4 ± 0.4 (≈ 40.5 µM)	24.2 ± 0.72 (≈ 56.1 µM)	27.4 ± 0.65 (≈ 63.6 µM)	15.3 ± 0.15 (≈ 35.5 µM)	17 ± 0.7 (≈ 39.6 µM)	18.6 ± 0.65 (≈ 43.3 µM)	53.88 ± 0.3	69.64 ± 0.18	39.3 ± 0.77	63.88 ± 0.46	strong anti-inflammatory activity	strong inhibition
O=S(=O)(NC[C@@H](O)[C@@H]1CCc2cc(F)ccc2O1)c1ccc(F)cc1F [Compound 8f, N-((R)-2-((S)-6-Fluorochroman-2-yl)-2-hydroxyethyl)-2,4-difluorobenzenesulfonamide]	0.62 ± 0.10	0.86 ± 0.32	1.10 ± 0.13	70.66 ± 2.33	139.82 ± 2.42	16.2 ± 0.94 (≈ 41.9 µM)	19.9 ± 0.66 (≈ 51.3 µM)	24.1 ± 1.02 (≈ 62.1 µM)	26.8 ± 0.55 (≈ 69.3 µM)	15.7 ± 0.69 (≈ 40.4 µM)	16.2 ± 0.82 (≈ 41.8 µM)	19 ± 0.2 (≈ 49.2 µM)	33.9 ± 1.06	73.85 ± 0.54	28.7 ± 0.07	52.1 ± 0.78	strong anti-inflammatory activity	strong inhibition
